# pIC50: −log10 of the molar value. Calls of active or inactive are those of the source. No cut-off for these calls is given here.
# Columns and labels:
# [1] = Cytotoxicity against rat 3T3 cells assessed as reduction in cell viability incubated for 72 hrs by alamar blue assay; format: ADME, cell-based; conditions: NIH3T3, 72 h
# [2] = test system: L6; test: Cytotoxicity against rat L6 cells assessed as reduction in cell viability incubated for 72 hrs by alamar blue assay; format: ADME, cell-based; conditions: L6, 72 h
# [3] = Selectivity index, ratio of IC50 for cytotoxicity against rat L6 cells to IC50 for antitrypanosomal activity against Trypanosoma cruzi Tulahuen strain C2C4 amastigotes infected in rat L6 cells
# [4] = test system: Trypanosoma cruzi; test: Antitrypanosomal activity against Trypanosoma cruzi Tulahuen strain C2C4 amastigotes infected in […] cells assessed as reduction in parasite growth incubated for 48 hrs by chlorophenol red-fl-D-galactopyranoside based colorimetric analysis relative to control; format: functional
# [5] = test system: Trypanosoma cruzi; test: Antitrypanosomal activity against Trypanosoma cruzi Tulahuen strain C2C4 amastigotes infected in rat L6 cells assessed as inhibition of parasite growth incubated for 96 hrs by chlorophenol red-fl-D-galactopyranoside based colorimetric analysis; format: functional, organism-based; conditions: for pIC50: Tulahuen strain C2C4, L6, 96 h; for IC90: Tulahuen strain C2C4, L6, time 96 hrs
# Summary of the method: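 Tulahuen strain TcVI T. cruzi expressing β-galactosidase, grown in L6 rat skeletal myoblast host cells. IC50/IC90 growth inhibition. Each value is the mean of ≥2 independent determinations using fresh sample stock.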
# [6] = Inhibition of Trypanosoma cruzi Tulahuen C4 strain CYP51 expressed in Escherichia coli by fluorescence based assay
# [7] = Selectivity index, ratio of IC50 for cytotoxicity against rat 3T3 cells to IC50 for antitrypanosomal activity against Trypanosoma cruzi Tulahuen strain C2C4 amastigotes infected in rat 3T3 cells
# [8] = test system: Trypanosoma cruzi; test: Antitrypanosomal activity against Trypanosoma cruzi Tulahuen strain C2C4 amastigotes infected in […] cells assessed as reduction in parasite growth incubated for 48 hrs by chlorophenol red-fl-D-galactopyranoside based colorimetric analysis; format: functional, organism-based; conditions: for pIC50: Tulahuen strain C2C4, NIH3T3, 48 h; for IC90: Tulahuen strain C2C4, NIH3T3, time 48 hrs
# [9] = Kinetic solubility of compound in water sonicated for 15 mins by HPLC analysis
# [10] = Metabolic stability in CD-1 mouse liver microsomes assessed as parent compound remaining incubated for 1 hr; format: ADME, Microsome
# Summary of the method: (§1)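 Pooled human or CD-1 mouse liver microsomes at 0.4 mg/mL microsomal protein. Percent parent remaining after 1 h incubation.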
# [11] = Metabolic stability in human liver microsomes assessed as parent compound remaining incubated for 1 hr; format: ADME, Microsome; conditions: read-out: Stabilty; summary of the method: as §1
# [12] = Half life in human liver microsomes incubated for 60 mins
# [13] = test system: Trypanosoma cruzi; test: Antitrypanosomal activity against Trypanosoma cruzi amastigotes assessed as inhibition of parasite growth at 10 ug/ml relative to control
# [14] = test system: Trypanosoma cruzi; test: Antitrypanosomal activity against Trypanosoma cruzi Y strain amastigotes infected in U2OS cells assessed as inhibition of parasite growth at […] by image-based assay relative to control
# [15] = test system: Trypanosoma cruzi; test: Antitrypanosomal activity against bloodstream trypomastigotes form of Trypanosoma cruzi CL Brener infected in BALB/c mouse assessed as reduction in parasitemia at 100 mg/kg, po qd administered for 5 days starting from day 114 post infection followed by cyclophosphamide induced immunosuppression on days 135, 139 and 143 post infection and measured for 149 days by bioluminescence analysis; format: functional, organism-based; conditions: time 5.0 day
# Summary of the method: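 Female BALB/c mice, 8 weeks old, ~18 g, 5 per group. Infected i.p. with 10^3 bloodstream trypomastigotes of bioluminescent CL Brener (pTRIX2-RE9h). From day 114 p.i., oral dosing once daily for 5 days: reference drugs at 100 mg/kg in HPMC-SV with 5% DMSO, PEG400 vehicle at 50 mg/kg. Cyclophosphamide 200 mg/kg i.p. on days 135, 139 and 143. Final imaging day 149. Ex vivo organ bioluminescence days 149-151.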
# [16] = Kinetic solubility of compound in 0.1M HCl at pH 1 sonicated for 15 mins by HPLC analysis; format: physicochemical; conditions: read-out: Kinetic_solubility
# Summary of the method: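 Solid mixed with 0.1 M HCl to a nominal 2 mM, sonicated 15 min, centrifuged 6 min. Supernatant diluted 2-fold and analysed by HPLC. Kinetic solubility from peak area against a DMSO standard solution.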
# [17] = test system: Trypanosoma cruzi; test: Antitrypanosomal activity against Trypanosoma cruzi Y strain amastigotes infected in U2OS cells assessed as inhibition of parasite growth at 3.3 ug/ml by image-based assay relative to control
SMILES,pIC50 [1],pIC50 [2],selectivity ratio [3],%max [4] [%],pIC50 [5],IC90 [5] [µM],pIC50 [6],selectivity ratio ([7]; 3T3 cells),pIC50 [8],IC90 [8] [µM],solubility kinetic at 0.25 h [9] [µg/mL],remaining at 1 h [10] [%],remaining at 1 h [11] [%],half-life at 1 h [12] [h],inhibition at 10 µg/mL [13] [%],inhibition at […] [14] [%],selectivity ratio [7],Activity [15],solubility kinetic at 0.25 h [16] [µg/mL],inhibition at 3.3 µg/mL [17] [%]
O=[N+]([O-])c1cn2c(n1)OC[C@H](OCc1ccc(-c3ccc(C(F)(F)F)cc3Cl)cc1)C2,< 4.43,4.54,116,100,6.60,0.71,5.12,> 132,6.55,0.41,< 0.1,83,76,–,–,–,–,–,–,–
O=[N+]([O-])c1cn2c(n1)[S+]([O-])CC(OCc1ccc(COc3ccccc3)cc1)C2 (stereo unspecified),–,< 4.00,> 2860,–,7.46,0.089,–,–,–,–,0.44,–,–,2.6,89,–,–,–,–,–
O=[N+]([O-])c1cn2c(n1)OC[C@@H](OCC#Cc1ccc(-c3ccc(C(F)(F)F)cc3)cn1)C2,< 4.43,< 4.00,> 435,97,6.64,0.59,< 5.00,> 73,6.29,1.7,0.33,–,–,–,–,48,–,–,–,–
CC1CS(=O)(=O)CCN1/N=C/c1ccc([N+](=O)[O-])o1 (stereo unspecified) [NIFURTIMOX],< 3.90,–,–,99,–,–,< 5.00,–,5.68,4.6,–,–,–,–,–,–,> 60,Active,–,–
O=[N+]([O-])c1cn2c(n1)OC[C@H](OCc1ccc(-c3ccc(OC(F)(F)F)cc3Cl)cc1)C2,< 4.43,4.60,104,99,6.62,1.1,< 5.00,> 65,6.24,1,< 0.1,76,85,–,–,–,–,–,–,–
O=[N+]([O-])c1cn2c(n1)OCC(COc1ccc(-c3ccc(F)cc3)cn1)C2 (stereo unspecified),–,< 4.00,> 4540,–,7.66,0.19,–,–,–,–,1.1,–,–,–,–,29,–,–,–,–
O=[N+]([O-])c1cn2c(n1)OC[C@H](OCc1ccc(-c3ccc(C(F)(F)F)cc3Cl)cn1)C2,–,4.30,75,–,6.17,2.9,–,–,–,–,1,–,–,–,–,–,–,–,299,–
O=[N+]([O-])c1cn2c(n1)OC[C@H](OCC#Cc1ccc(-c3ccc(C(F)(F)F)cc3)cn1)C2,< 4.43,–,–,95,–,–,< 5.00,> 137,6.57,1.7,0.68,76,58,–,–,–,–,–,7.6,–
O=[N+]([O-])c1nc2n(n1)C[C@H](OCc1ccc(OCc3ccccc3)cc1)CO2,–,< 4.00,> 2130,–,7.33,0.13,–,–,–,–,0.18,–,–,–,12,–,–,–,–,–
CSc1ccc(OCc2ncc([N+](=O)[O-])n2C)cc1,–,–,–,–,–,–,–,–,–,–,–,–,–,–,–,–,–,Active,–,–
CC1(COCc2ccc(OCc3ccccc3)cc2)Cn2cc([N+](=O)[O-])nc2S1(=O)=O (stereo unspecified),–,< 4.00,> 1200,–,7.08,0.24,–,–,–,–,< 0.1,–,–,0.417,–,–,–,–,–,59
O=[N+]([O-])c1cn2c(n1)OC[C@H](OCC#Cc1ccc(-c3ccc(OC(F)(F)F)cc3)cn1)C2,< 4.43,–,–,94,–,–,< 5.00,> 55,6.17,2.2,< 0.1,74,68,–,–,–,–,–,3,–
O=[N+]([O-])c1nc2n(n1)C[C@H](O)CO2,–,< 4.00,> 63,–,5.80,6.3,–,–,–,–,8750,–,–,–,–,58,–,–,–,–
CC1(COc2ccc(OC(F)(F)F)cc2)CCn2cc([N+](=O)[O-])nc2S1(=O)=O (stereo unspecified),< 4.43,< 4.00,> 143,101,6.15,1.6,< 5.00,> 28,5.89,3,1.1,76,88,–,–,–,–,–,–,–
O=[N+]([O-])c1cn2c(n1)S(=O)(=O)CC(OCc1ccc(COc3ccccc3)cc1)C2 (stereo unspecified),–,< 4.00,> 357,–,6.55,0.44,–,–,–,–,0.13,–,–,1.72,95,–,–,–,–,–
O=C(Cn1ccnc1[N+](=O)[O-])NCc1ccccc1 [BENZNIDAZOLE],< 3.90,–,–,101,–,–,< 5.00,> 11,4.92,37,–,–,–,–,–,–,–,Active,–,–
O=[N+]([O-])c1cn2c(n1)OC[C@@H](OCc1cccc(-c3cccc(OC(F)(F)F)c3)c1)C2,–,4.89,–,–,< 5.00,> 10,–,–,–,–,–,–,–,–,65,–,–,–,–,–
CC1(COc2ccc(-c3ccc(F)cc3)cn2)CCn2cc([N+](=O)[O-])nc2O1 (stereo unspecified),–,–,–,–,–,–,–,–,–,–,–,–,–,–,–,–,–,–,–,50

# From ChEMBL document CHEMBL4706606, “Re-evaluating pretomanid analogues for Chagas disease: Hit-to-lead studies reveal both in vitro and in vivo trypanocidal efficacy” (Eur J Med Chem, 2020)
